Data: ChEMBL document CHEMBL1124104, “(Acyloxy)benzophenones and (acyloxy)-4-pyrones. A new class of inhibitors of human neutrophil elastase” (J Med Chem, 1988)

Molecular target: T1, Neutrophil elastase (Homo sapiens, UniProt P08246)
T1 sequence (P08246 whole entry): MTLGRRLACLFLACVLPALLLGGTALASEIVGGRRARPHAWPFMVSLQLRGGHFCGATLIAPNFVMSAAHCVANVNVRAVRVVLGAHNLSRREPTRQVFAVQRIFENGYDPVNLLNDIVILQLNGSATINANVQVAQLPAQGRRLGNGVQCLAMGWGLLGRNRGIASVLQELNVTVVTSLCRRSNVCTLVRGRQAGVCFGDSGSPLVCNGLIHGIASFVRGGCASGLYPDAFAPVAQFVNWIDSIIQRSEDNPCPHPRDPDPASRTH
Assay: Inhibitory activity against human leukocyte elastase at 10e-7 M; call rule not given here

Row | SMILES | IC50
1 | CCCCCCCC/C=C/CCCCCCCC(=O)OCc1cc(=O)c(OC(=O)C(C)(C)C)co1 | 0.3 µM
2 | CC(C)(C)C(=O)Oc1ccccc1C(=O)c1ccccc1 | 10 µM
3 | CCCCCCCC/C=C/CCCCCCCCCC(=O)OCc1cc(=O)c(OC(=O)C(C)(C)C)co1 | 0.21 µM
4 | CC(C)(C)C(=O)Oc1ccc(S(=O)(=O)c2ccc(O)cc2)cc1 | 1.8 µM
5 | CC(C)(C)C(=O)Oc1ccc(C(=O)OCc2cc(=O)c(OC(=O)C(C)(C)C)co2)cc1 | 0.2 µM
6 | CCCCCCCC/C=C/CCCCCCCCCCCC(=O)OCc1cc(=O)c(OC(=O)C(C)(C)C)co1 | 0.16 µM
7 | CCCCCCCCCCCCCCCCCC(=O)OCc1cc(=O)c(OC(=O)C(C)(C)C)co1 | 0.1 µM
8 | C=C(C)Cc1cc(C(=O)c2ccccc2)ccc1OC(=O)C(C)(C)C | 0.85 µM
9 | CCCCCCCCCCCCCCCC(=O)OCc1cc(=O)c(OC(=O)C(C)(C)C)co1 | 0.11 µM
10 | CCCCCCCCCCCCCCCCCCCC(=O)OCc1cc(=O)c(O)co1 | 9 µM
11 | CCCCCC/C=C/CCCCCCCC(=O)OCc1cc(=O)c(OC(=O)C(C)(C)C)co1 | 0.13 µM
12 | CC(C)(C)C(=O)Oc1ccc(Cc2ccc(OC(=O)C(C)(C)C)cc2)cc1 | 0.46 µM
13 | CC(C)(C)C(=O)Oc1ccc(C(=O)c2ccc(Cl)cc2)cc1 | 0.14 µM
14 | CCCCCCCCCCCCCCCCCCCC(=O)OCc1cc(=O)c(OC(=O)C(C)(C)C)co1 | 0.13 µM
15 | CC(C)(C)C(=O)Oc1ccc(Oc2ccc(OC(=O)C(C)(C)C)cc2)cc1 | 0.45 µM
16 | CC(C=O)Cc1cc(C(=O)c2ccccc2)ccc1OC(=O)C(C)(C)C (configuration not stated) | 0.8 µM
17 | CC(C)(C)C(=O)Oc1cc(C(=O)OCc2cc(=O)c(OC(=O)C(C)(C)C)co2)cc(OC(=O)C(C)(C)C)c1OC(=O)C(C)(C)C | 0.1 µM
18 | CCCCCCCCCCCCC(C)(C)C(=O)OCc1cc(=O)c(OC(=O)C(C)(C)C)co1 | 0.6 µM

Molecular target: T2, Neutrophil elastase (Homo sapiens) (UniProt P08246)
T2 sequence (whole entry): T1 sequence (P08246 whole entry)
Assay: Inhibitory activity against [14C]elastin hydrolysis at 4 uM concentration and 2 hr.
How it was run: (§1)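 Elastase digestion of [¹⁴C]elastin, quantitated by radiolabel release (method of Bielefeld et al.). Substrate, inhibitor and elastase were all present for the whole run, and % inhibition was read at 1, 2 and 3 h.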

Row | SMILES | inhibition
19 | CCCCCCCC/C=C/CCCCCCCCCCCC(=O)OCc1cc(=O)c(OC(=O)C(C)(C)C)co1 | 50%
20 | CCCCCCCCCCCCCCCCCC(=O)OCc1cc(=O)c(OC(=O)C(C)(C)C)co1 | 53%

Molecular target: T2, Neutrophil elastase (Homo sapiens)
Assay: Inhibitory activity against human leukocyte elastase at 10e-4 M
How it was run: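 HLE activity followed as rise in absorbance at 410 nm from nitroanilide release; substrate (methoxysuccinyl)Ala-Ala-Pro-Val nitroanilide at 10⁻⁴ M. Run in 0.2 M Tris, pH 8.0, 30 °C. Inhibitors and substrate dissolved in DMSO, which made up 10% of the final medium. Enzyme titrated to give 0.12 OD unit/min per 10 mm path.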

Row | SMILES | inhibition
21 | O=c1cc(COC2CCOCC2)occ1OC(=O)[C@]12C[C@H]3C[C@H](C[C@H](C3)C1)C2 | 33%

Molecular target: T2, Neutrophil elastase (Homo sapiens)
Assay: Inhibitory activity against [14C]elastin hydrolysis at 3 uM concentration and 1h.
How it was run: as §1

Row | SMILES | inhibition
22 | CC(C)(C)C(=O)Oc1ccc(S(=O)(=O)c2ccc(OC(=O)C(C)(C)C)cc2)cc1 | 56%
23 | CCCCCCCC/C=C/CCCCCCCCCCCC(=O)OCc1cc(=O)c(OC(=O)C(C)(C)C)co1 | 74%
24 | CCCCCCCCCCCCCCCCCC(=O)OCc1cc(=O)c(OC(=O)C(C)(C)C)co1 | 67%
25 | CC(C)(C)C(=O)Oc1ccc(C(=O)c2ccccc2)c(OC(=O)C(C)(C)C)c1 | 62%
26 | CC(C)(C)C(=O)Oc1cc(C(=O)OCc2cc(=O)c(OC(=O)C(C)(C)C)co2)cc(OC(=O)C(C)(C)C)c1OC(=O)C(C)(C)C | 71%

Molecular target: T1, Neutrophil elastase
Assay: Inhibitory activity against human leukocyte elastase at 10e-6 M

Row | SMILES | IC50
27 | O=C(c1ccccc1)c1ccc(OC(=O)C2CC2)cc1 | 1.4 µM
28 | Cc1cc(C)c(C(=O)OCc2cc(=O)c(OC(=O)C(C)(C)C)co2)c(C)c1 | 8.4 µM
29 | CCC(C)CC(=O)Oc1ccc(C(=O)c2ccc(OC(=O)CC(C)CC)cc2OC(=O)CC(C)CC)c(OC(=O)CC(C)CC)c1 (configuration not stated) | 1.5 µM
30 | CC(C)(C)C(=O)Oc1ccc(C(=O)c2ccc(O)cc2)cc1 | 2.7 µM

Molecular target: T2, Neutrophil elastase (Homo sapiens)
Assay: Inhibitory activity against [14C]elastin hydrolysis at 1 uM concentration and 2 hr.
How it was run: as §1

Row | SMILES | inhibition
31 | CC(C)(C)C(=O)Oc1ccc(S(=O)(=O)c2ccc(OC(=O)C(C)(C)C)cc2)cc1 | 14%
32 | CC(C)(C)C(=O)Oc1ccc(C(=O)c2ccccc2)c(OC(=O)C(C)(C)C)c1 | 10%
33 | CC(C)(C)C(=O)Oc1cc(C(=O)OCc2cc(=O)c(OC(=O)C(C)(C)C)co2)cc(OC(=O)C(C)(C)C)c1OC(=O)C(C)(C)C | 15%

Molecular target: T2, Neutrophil elastase (Homo sapiens)
Assay: Inhibitory activity against [14C]-Elastin hydrolysis at 2 uM concentration and 2 hr.
How it was run: as §1

Row | SMILES | inhibition
34 | CC(C)(C)C(=O)Oc1ccc(S(=O)(=O)c2ccc(OC(=O)C(C)(C)C)cc2)cc1 | 29%
35 | CCCCCCCC/C=C/CCCCCCCCCCCC(=O)OCc1cc(=O)c(OC(=O)C(C)(C)C)co1 | 33%
36 | CCCCCCCCCCCCCCCCCC(=O)OCc1cc(=O)c(OC(=O)C(C)(C)C)co1 | 21%
37 | CC(C)(C)C(=O)Oc1ccc(C(=O)c2ccccc2)c(OC(=O)C(C)(C)C)c1 | 12%
38 | CC(C)(C)C(=O)Oc1cc(C(=O)OCc2cc(=O)c(OC(=O)C(C)(C)C)co2)cc(OC(=O)C(C)(C)C)c1OC(=O)C(C)(C)C | 44%

Molecular target: T2, Neutrophil elastase (Homo sapiens)
Assay: Inhibitory activity against [14C]elastin hydrolysis at 2 uM concentration and 1h.
How it was run: as §1

Row | SMILES | inhibition
39 | CC(C)(C)C(=O)Oc1ccc(S(=O)(=O)c2ccc(OC(=O)C(C)(C)C)cc2)cc1 | 39%
40 | CCCCCCCC/C=C/CCCCCCCCCCCC(=O)OCc1cc(=O)c(OC(=O)C(C)(C)C)co1 | 61%
41 | CCCCCCCCCCCCCCCCCC(=O)OCc1cc(=O)c(OC(=O)C(C)(C)C)co1 | 57%
42 | CC(C)(C)C(=O)Oc1ccc(C(=O)c2ccccc2)c(OC(=O)C(C)(C)C)c1 | 36%
43 | CC(C)(C)C(=O)Oc1cc(C(=O)OCc2cc(=O)c(OC(=O)C(C)(C)C)co2)cc(OC(=O)C(C)(C)C)c1OC(=O)C(C)(C)C | 58%

Molecular target: T2, Neutrophil elastase (Homo sapiens)
Assay: Inhibitory activity against [14C]elastin hydrolysis at 4 uM concentration and 1h.
How it was run: as §1

Row | SMILES | inhibition
44 | CCCCCCCC/C=C/CCCCCCCCCCCC(=O)OCc1cc(=O)c(OC(=O)C(C)(C)C)co1 | 77%
45 | CCCCCCCCCCCCCCCCCC(=O)OCc1cc(=O)c(OC(=O)C(C)(C)C)co1 | 79%

Molecular target: T2, Neutrophil elastase (Homo sapiens)
Assay: Inhibitory activity against [14C]elastin hydrolysis at 1 uM concentration and 3h.
How it was run: as §1

Row | SMILES | inhibition
46 | CC(C)(C)C(=O)Oc1cc(C(=O)OCc2cc(=O)c(OC(=O)C(C)(C)C)co2)cc(OC(=O)C(C)(C)C)c1OC(=O)C(C)(C)C | 3%

Molecular target: T2, Neutrophil elastase (Homo sapiens)
Assay: Inhibitory activity against [14C]elastin hydrolysis at 4 uM concentration and 3h.
How it was run: as §1

Row | SMILES | inhibition
47 | CCCCCCCC/C=C/CCCCCCCCCCCC(=O)OCc1cc(=O)c(OC(=O)C(C)(C)C)co1 | 22%
48 | CCCCCCCCCCCCCCCCCC(=O)OCc1cc(=O)c(OC(=O)C(C)(C)C)co1 | 21%

System: not listed separately
Assay: Inhibitory activity against Hog pancreatic elastase; IA = Inactive at 10e-5 M
Parameters: species or system Sus scrofa

Row | SMILES | IC50
49 | CC(C)(C)C(=O)Oc1ccc(C(=O)OCc2cc(=O)c(OC(=O)C(C)(C)C)co2)cc1 | Not Active
50 | CCCCCC/C=C/CCCCCCCC(=O)OCc1cc(=O)c(OC(=O)C(C)(C)C)co1 | Not Active

Molecular target: T2, Neutrophil elastase (Homo sapiens)
Assay: Inhibitory activity against [14C]-Elastin hydrolysis at 3 uM concentration and 3h.
How it was run: as §1

Row | SMILES | inhibition
51 | CC(C)(C)C(=O)Oc1ccc(S(=O)(=O)c2ccc(OC(=O)C(C)(C)C)cc2)cc1 | 29%
52 | CCCCCCCC/C=C/CCCCCCCCCCCC(=O)OCc1cc(=O)c(OC(=O)C(C)(C)C)co1 | 32%
53 | CCCCCCCCCCCCCCCCCC(=O)OCc1cc(=O)c(OC(=O)C(C)(C)C)co1 | 13%
54 | CC(C)(C)C(=O)Oc1ccc(C(=O)c2ccccc2)c(OC(=O)C(C)(C)C)c1 | 10%
55 | CC(C)(C)C(=O)Oc1cc(C(=O)OCc2cc(=O)c(OC(=O)C(C)(C)C)co2)cc(OC(=O)C(C)(C)C)c1OC(=O)C(C)(C)C | 31%

Molecular target: T2, Neutrophil elastase (Homo sapiens)
Assay: Inhibitory activity against [14C]-Elastin hydrolysis at 2 uM concentration and 3h.
How it was run: as §1

Row | SMILES | inhibition
56 | CC(C)(C)C(=O)Oc1ccc(S(=O)(=O)c2ccc(OC(=O)C(C)(C)C)cc2)cc1 | 8%
57 | CCCCCCCC/C=C/CCCCCCCCCCCC(=O)OCc1cc(=O)c(OC(=O)C(C)(C)C)co1 | 13%
58 | CCCCCCCCCCCCCCCCCC(=O)OCc1cc(=O)c(OC(=O)C(C)(C)C)co1 | 9%
59 | CC(C)(C)C(=O)Oc1ccc(C(=O)c2ccccc2)c(OC(=O)C(C)(C)C)c1 | 9%
60 | CC(C)(C)C(=O)Oc1cc(C(=O)OCc2cc(=O)c(OC(=O)C(C)(C)C)co2)cc(OC(=O)C(C)(C)C)c1OC(=O)C(C)(C)C | 5%

System: not listed separately
Assay: Inhibitory activity against Hog pancreatic elastase;IA = Inactive at 10e-5 M
Parameters: species or system Sus scrofa

Row | SMILES | IC50
61 | CCCCCCCCCCCCCCCCCC(=O)OCc1cc(=O)c(OC(=O)C(C)(C)C)co1 | Not Active

Molecular target: T2, Neutrophil elastase (Homo sapiens)
Assay: Inhibitory activity against [14C]elastin hydrolysis at 1 uM concentration and 1h.
How it was run: as §1

Row | SMILES | inhibition
62 | CC(C)(C)C(=O)Oc1ccc(S(=O)(=O)c2ccc(OC(=O)C(C)(C)C)cc2)cc1 | 29%
63 | CC(C)(C)C(=O)Oc1ccc(C(=O)c2ccccc2)c(OC(=O)C(C)(C)C)c1 | 14%
64 | CC(C)(C)C(=O)Oc1cc(C(=O)OCc2cc(=O)c(OC(=O)C(C)(C)C)co2)cc(OC(=O)C(C)(C)C)c1OC(=O)C(C)(C)C | 39%

System: not listed separately
Assay: Inhibitory activity against pancreatic elastase; IA = Inactive at 10e-5 M

Row | SMILES | IC50
65 | CC(C)(C)C(=O)Oc1ccc(C(=O)OCc2cc(=O)c(OC(=O)C(C)(C)C)co2)cc1 | Not Active
66 | CCCCCCCCCCCCCCCCCC(=O)OCc1cc(=O)c(OC(=O)C(C)(C)C)co1 | Not Active
67 | CCCCCC/C=C/CCCCCCCC(=O)OCc1cc(=O)c(OC(=O)C(C)(C)C)co1 | Not Active

Molecular target: T2, Neutrophil elastase (Homo sapiens)
Assay: Inhibitory activity against [14C]elastin hydrolysis at 3 uM concentration and 2 hr.
How it was run: as §1

Row | SMILES | inhibition
68 | CC(C)(C)C(=O)Oc1ccc(S(=O)(=O)c2ccc(OC(=O)C(C)(C)C)cc2)cc1 | 40%
69 | CCCCCCCC/C=C/CCCCCCCCCCCC(=O)OCc1cc(=O)c(OC(=O)C(C)(C)C)co1 | 46%
70 | CCCCCCCCCCCCCCCCCC(=O)OCc1cc(=O)c(OC(=O)C(C)(C)C)co1 | 39%
71 | CC(C)(C)C(=O)Oc1ccc(C(=O)c2ccccc2)c(OC(=O)C(C)(C)C)c1 | 32%
72 | CC(C)(C)C(=O)Oc1cc(C(=O)OCc2cc(=O)c(OC(=O)C(C)(C)C)co2)cc(OC(=O)C(C)(C)C)c1OC(=O)C(C)(C)C | 67%
